From ChEMBL document CHEMBL5385967, “Nitrogen-containing andrographolide derivatives with multidrug resistance reversal effects in cancer cells” (RSC Med Chem, 2024)

Key:
L5178Y [1] = test: Antiproliferative activity against mouse L5178Y cells assessed as reduction in cell viability incubated for 72 hrs by MTT assay; assay type: functional, cell-based
Outline: (§1)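 Parental L5178Y or human ABCB1-transfected L5178Y MDR subline kept under 60 ng mL−1 colchicine selection; McCoy's 5A, 10% heat-inactivated horse serum, 37 °C. 6 × 10^3 cells/well exposed to 2-fold serial dilutions from 100 μM for 72 h. MTT 4 h, SDS overnight, OD 540/630 nm. Triplicate; IC50 from curve fitting, mean ± SD.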

L5178Y [2] = test: Reversal of multidrug resistance in multidrug resistant mouse L5178Y cells transfected with human ABCB1 assessed as reduction in cell viability incubated for 72 hrs by MTT assay; assay type: functional, cell-based; outline: as §1
[3] = target: T1, ATP-dependent translocase ABCB1 (Homo sapiens, UniProt P08183); test: Modulation of human P-gp transfected in mouse L5178Y cells assessed as change in Rhodamine-123 efflux by measuring fluorescence activity ratio at 2 uM pretreated for 10 mins followed by Rhodamine-123 challenge for 20 mins by flow cytometry relative to parental mouse L5178Y cells; assay type: cell-based; conditions: 0.5 h, time 30 min
T1 sequence (P08183 whole entry): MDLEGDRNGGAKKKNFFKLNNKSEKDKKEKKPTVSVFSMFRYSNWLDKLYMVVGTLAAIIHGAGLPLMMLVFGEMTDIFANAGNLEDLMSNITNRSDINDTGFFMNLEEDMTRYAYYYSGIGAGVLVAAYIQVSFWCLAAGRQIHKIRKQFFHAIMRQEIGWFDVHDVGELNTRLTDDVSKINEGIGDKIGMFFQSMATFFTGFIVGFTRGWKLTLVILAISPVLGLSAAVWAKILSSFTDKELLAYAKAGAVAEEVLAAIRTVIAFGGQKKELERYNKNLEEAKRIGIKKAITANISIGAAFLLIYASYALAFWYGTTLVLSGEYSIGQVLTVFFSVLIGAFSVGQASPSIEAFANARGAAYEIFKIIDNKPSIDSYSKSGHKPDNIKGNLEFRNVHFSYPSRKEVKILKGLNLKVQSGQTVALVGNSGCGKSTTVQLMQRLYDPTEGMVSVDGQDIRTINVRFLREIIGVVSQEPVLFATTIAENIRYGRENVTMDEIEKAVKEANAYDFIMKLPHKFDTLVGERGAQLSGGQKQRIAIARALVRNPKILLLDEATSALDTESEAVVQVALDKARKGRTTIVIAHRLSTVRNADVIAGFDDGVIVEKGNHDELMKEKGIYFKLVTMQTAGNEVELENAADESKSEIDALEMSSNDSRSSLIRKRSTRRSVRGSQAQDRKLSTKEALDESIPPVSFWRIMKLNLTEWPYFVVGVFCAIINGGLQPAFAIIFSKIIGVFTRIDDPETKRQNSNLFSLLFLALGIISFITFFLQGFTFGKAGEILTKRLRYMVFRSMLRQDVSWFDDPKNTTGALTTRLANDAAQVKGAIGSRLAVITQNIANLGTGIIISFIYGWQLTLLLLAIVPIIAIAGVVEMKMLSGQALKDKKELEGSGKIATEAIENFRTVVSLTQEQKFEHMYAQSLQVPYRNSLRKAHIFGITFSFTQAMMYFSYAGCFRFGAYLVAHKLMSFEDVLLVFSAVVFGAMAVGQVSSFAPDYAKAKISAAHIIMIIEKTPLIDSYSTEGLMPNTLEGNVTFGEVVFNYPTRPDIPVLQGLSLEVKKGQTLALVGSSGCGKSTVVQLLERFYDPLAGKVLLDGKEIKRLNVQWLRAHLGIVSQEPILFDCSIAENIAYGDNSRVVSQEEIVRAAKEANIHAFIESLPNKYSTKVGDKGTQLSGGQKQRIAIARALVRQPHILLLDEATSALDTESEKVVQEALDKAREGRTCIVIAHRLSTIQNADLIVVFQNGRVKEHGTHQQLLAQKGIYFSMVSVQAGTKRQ
Outline: (§2)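 PAR and MDR cells at 2 × 10^6 cells/mL in serum-free McCoy's 5A. Compound given 10 min at room temperature, then rhodamine-123 (5.2 μM final) for 20 min at 37 °C. Washed twice, resuspended in PBS, mean FL-1 read by flow cytometry. FAR = (MDR treated/untreated)/(PAR treated/untreated). Verapamil 20 μM positive control, DMSO 2% solvent control.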

[4] = target: T1, ATP-dependent translocase ABCB1; test: Modulation of human P-gp transfected in mouse L5178Y cells assessed as change in Rhodamine-123 efflux by measuring fluorescence activity ratio at 20 uM pretreated for 10 mins followed by Rhodamine-123 challenge for 20 mins by flow cytometry relative to parental mouse L5178Y cells; assay type: cell-based; conditions: 0.5 h, time 30 min
[5] = Resistance ratio of IC50 for antiproliferative activity against multidrug resistant mouse L5178Y cells transfected with human ABCB1 to IC50 for antiproliferative activity against mouse L5178Y cells; assay type: functional
Outline: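 RR = IC50(MDR)/IC50(PAR), IC50s from the 72 h MTT assay: 2-fold dilutions from 100 μM, 6 × 10^3 cells/well, triplicate. Collateral sensitivity taken as RR < 0.5; RR < 1 counted as selectivity toward resistant cells.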

[6] = target: T1, ATP-dependent translocase ABCB1; test: Modulation of human P-gp transfected in mouse L5178Y cells assessed as change in Rhodamine-123 efflux by measuring fluorescence activity ratio at 0.2 uM pretreated for 10 mins followed by Rhodamine-123 challenge for 20 mins by flow cytometry relative to parental mouse L5178Y cells; assay type: cell-based; conditions: 0.5 h, time 30 min; outline: as §2
L5178Y [7] = test: Synergistic antiproliferative activity against multidrug resistant mouse L5178Y cells transfected with human ABCB1 assessed as combination index incubated for 72 hrs in presence of doxorubicin by MTT assay; assay type: functional
Outline: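 Checkerboard in MDR cells, 6 × 10^3 cells/well. Doxorubicin in serial dilutions from 8.6 μM, crossed with modifier dilutions whose start level was set from its IC50. 72 h at 37 °C under CO2, growth read by MTT. Curves fitted by the median-effect equation; CI reported at 50% inhibition, mean ± SD.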

SMILES	IC50 (L5178Y [1]) [µM]	IC50 (L5178Y [2]) [µM]	Ratio [3]	Ratio [4]	Ratio [5]	Ratio [6]	CI (L5178Y [7])
C=C1CC[C@@H]2[C@](C)(COC(C)=O)[C@H](OC(C)=O)CC[C@@]2(C)[C@@H]1C[C@H](NNC(=S)Nc1ccccc1)C1=CCOC1=O	51.7	> 100	7.9	55.07			
C=C1CC[C@@H]2[C@](C)(COC(C)=O)[C@H](OC(C)=O)CC[C@@]2(C)[C@@H]1C[C@H](NNC(=O)c1ccc(Cl)cc1)C1=CCOC1=O	14.2	9.04	3.36		0.64	1.56	<1
C=C1CC[C@@H]2[C@](C)(COC(C)=O)[C@H](OC(C)=O)CC[C@@]2(C)[C@@H]1C[C@H](NNC(=S)Nc1ccc(CC)cc1)C1=CCOC1=O	38.9	> 100	61.3	79.48			
C=C1CC[C@@H]2[C@](C)(COC(C)=O)[C@H](OC(C)=O)CC[C@@]2(C)[C@@H]1C[C@H](NNC(=O)c1ccc(N)cc1)C1=CCOC1=O	12.3	5.47	0.48		0.44	0.48	<1
C=C1CC[C@@H]2[C@](C)(COC(C)=O)[C@H](OC(C)=O)CC[C@@]2(C)[C@@H]1C[C@H](NNC(=S)Nc1ccc([N+](=O)[O-])cc1)C1=CCOC1=O	16.1	54.8	27.27	51.95	3.4		
C=C1CC[C@@H]2[C@](C)(COC(C)=O)[C@H](OC(C)=O)CC[C@@]2(C)[C@@H]1C[C@H](NNC(=O)OCc1ccc(OC)cc1)C1=CCOC1=O	17.7	23.4	1.21	64.99	1.32		<1
C=C1CC[C@@H]2[C@](C)(COC(C)=O)[C@H](OC(C)=O)CC[C@@]2(C)[C@@H]1C[C@H](NNC(=O)c1cccs1)C1=CCOC1=O	15.5	15	1.89		0.96	0.54	<1
C=C1CC[C@@H]2[C@](C)(COC(C)=O)[C@H](OC(C)=O)CC[C@@]2(C)[C@@H]1C[C@H](NNC(=S)Nc1cccc2ccccc12)C1=CCOC1=O	52.9	51.3	14.29	33.46	0.97		
C=C1CC[C@@H]2[C@](C)(COC(C)=O)[C@H](OC(C)=O)CC[C@@]2(C)[C@@H]1C[C@H](NNC(=S)NCCN1CCOCC1)C1=CCOC1=O	61.5	58.7	1.37	50.23	0.96		
C=C1CC[C@@H]2[C@](C)(COC(C)=O)[C@H](OC(C)=O)CC[C@@]2(C)[C@@H]1C[C@H](NNC(=S)Nc1ccccc1C)C1=CCOC1=O	56.9	81	1.06	37.12	1.42		
C=C1CC[C@@H]2[C@](C)(COC(C)=O)[C@H](OC(C)=O)CC[C@@]2(C)[C@@H]1C[C@@H](NNC(=O)c1ccc(C(F)(F)F)cc1)C1=CCOC1=O	14.2	15.3	5.19		1.08	1.63	<1
C=C1CC[C@@H]2[C@](C)(COC(C)=O)[C@H](OC(C)=O)CC[C@@]2(C)[C@@H]1C[C@H](NNC(=S)Nc1ccc(C)cc1)C1=CCOC1=O	36.1	47.4	18.86	60.26	1.31		
C=C1CC[C@@H]2[C@](C)(COC(C)=O)[C@H](OC(C)=O)CC[C@@]2(C)[C@@H]1C[C@H](NNC(=O)c1cccnc1)C1=CCOC1=O	12.5	11.8	0.32		0.94	0.49	<1
C=C1CC[C@@H]2[C@](C)(COC(C)=O)[C@H](OC(C)=O)CC[C@@]2(C)[C@@H]1C[C@H](NNC(=S)N(C)C)C1=CCOC1=O	29.1	40.9	58.18	61.3	1.4		
C=C1CC[C@@H]2[C@](C)(COC(C)=O)[C@H](OC(C)=O)CC[C@@]2(C)[C@@H]1C[C@H](NNC(=S)NCc1ccccc1)C1=CCOC1=O	66.9	67.6	1.71	57.14	1.01		
C=C1CC[C@@H]2[C@](C)(COC(C)=O)[C@H](OC(C)=O)CC[C@@]2(C)[C@@H]1C[C@H](NNC(=S)NC)C1=CCOC1=O	44.4	51.3	0.88	41.85	1.16		
C=C1CC[C@@H]2[C@](C)(COC(C)=O)[C@H](OC(C)=O)CC[C@@]2(C)[C@@H]1C[C@H](NNC(=S)Nc1ccccc1F)C1=CCOC1=O	52.6	70	1.03	79.33	1.33		
COc1cccc2c1C(=O)c1c(O)c3c(c(O)c1C2=O)C[C@@](O)(C(=O)CO)C[C@@H]3O[C@H]1C[C@H](N)[C@H](O)[C@H](C)O1 [DOXORUBICIN]	0.07	6.82			95.43		
C=C1CC[C@@H]2[C@](C)(CO)[C@H](O)CC[C@@]2(C)[C@@H]1C/C=C1/C(=O)OC[C@H]1O [ANDROGRAPHOLIDE]	14.5	15	0.96	0.82	1.03		<1
C=C1CC[C@@H]2[C@](C)(COC(C)=O)[C@H](OC(C)=O)CC[C@@]2(C)[C@@H]1C/C=C1/C(=O)OC[C@H]1OC(C)=O	13.3	19.2	1.95	38.65	1.45		
C=C1CC[C@@H]2[C@](C)(COC(C)=O)[C@H](OC(C)=O)CC[C@@]2(C)[C@@H]1C[C@H](NNC(=S)NC(C)(C)C)C1=CCOC1=O	60.1	54.2	1.2	43.52	0.9		
C=C1CC[C@@H]2[C@](C)(COC(C)=O)[C@H](OC(C)=O)CC[C@@]2(C)[C@@H]1C[C@H](NNC(=S)NCc1ccco1)C1=CCOC1=O	50.1	71.5	1.27	31.12	1.43		
C=C1CC[C@@H]2[C@](C)(COC(C)=O)[C@H](OC(C)=O)CC[C@@]2(C)[C@@H]1C[C@H](NNC(=S)NC1CCCCC1)C1=CCOC1=O	75.7	67.4	18.13	64.94	0.89		
